From ChEMBL document CHEMBL4406821, “Novel dual inhibitors targeting CDK4 and VEGFR2 synergistically suppressed cancer progression and angiogenesis” (Eur J Med Chem, 2019)
Activity calls are given as the source filed them. The rule behind the calls is not given here.

Columns and labels:
[1] = target: Serine/threonine-protein kinase Sgk3 (Homo sapiens) (UniProt Q96BR1); test: Inhibition of recombinant human SGK3 (119 to end residues) at 1 uM using GRPRTSSFAEGKK as substrate incubated for 40 mins in presence of [gamma-33P]-ATP by scintillation counting method relative to control
Sequence of Serine/threonine-protein kinase Sgk3 (Homo sapiens) (Q96BR1 whole entry): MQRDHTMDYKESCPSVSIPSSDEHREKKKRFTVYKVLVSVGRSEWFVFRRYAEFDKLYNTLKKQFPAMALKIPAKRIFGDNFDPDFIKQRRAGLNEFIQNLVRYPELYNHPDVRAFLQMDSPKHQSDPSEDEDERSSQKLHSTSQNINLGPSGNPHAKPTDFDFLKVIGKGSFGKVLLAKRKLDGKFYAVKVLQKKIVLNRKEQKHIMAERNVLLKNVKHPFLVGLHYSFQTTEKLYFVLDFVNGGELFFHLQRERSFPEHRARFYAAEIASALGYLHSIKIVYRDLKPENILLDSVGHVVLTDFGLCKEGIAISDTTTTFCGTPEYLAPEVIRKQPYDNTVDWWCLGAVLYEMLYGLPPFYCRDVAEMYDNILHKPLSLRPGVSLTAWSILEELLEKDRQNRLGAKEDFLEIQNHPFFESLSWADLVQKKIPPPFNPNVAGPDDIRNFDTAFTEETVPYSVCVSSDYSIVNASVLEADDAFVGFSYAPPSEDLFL

[2] = target: Receptor tyrosine-protein kinase erbB-2 (Homo sapiens) (UniProt P04626); test: Inhibition of recombinant human ERBB2 (676 to end residues) at 1 uM using poly (Glu, Tyr) 4:1 as substrate incubated for 40 mins in presence of [gamma-33P]-ATP by scintillation counting method relative to control
[3] = target: Serine-protein kinase ATM (Homo sapiens) (UniProt Q13315); test: Inhibition of recombinant human full length ATM at 1 uM using GST-cMyc-p53 as substrate incubated for 40 mins in presence of [gamma-33P]-ATP by scintillation counting method relative to control
Sequence of Serine-protein kinase ATM (Homo sapiens) (Q13315 whole entry, the tested form may be a part): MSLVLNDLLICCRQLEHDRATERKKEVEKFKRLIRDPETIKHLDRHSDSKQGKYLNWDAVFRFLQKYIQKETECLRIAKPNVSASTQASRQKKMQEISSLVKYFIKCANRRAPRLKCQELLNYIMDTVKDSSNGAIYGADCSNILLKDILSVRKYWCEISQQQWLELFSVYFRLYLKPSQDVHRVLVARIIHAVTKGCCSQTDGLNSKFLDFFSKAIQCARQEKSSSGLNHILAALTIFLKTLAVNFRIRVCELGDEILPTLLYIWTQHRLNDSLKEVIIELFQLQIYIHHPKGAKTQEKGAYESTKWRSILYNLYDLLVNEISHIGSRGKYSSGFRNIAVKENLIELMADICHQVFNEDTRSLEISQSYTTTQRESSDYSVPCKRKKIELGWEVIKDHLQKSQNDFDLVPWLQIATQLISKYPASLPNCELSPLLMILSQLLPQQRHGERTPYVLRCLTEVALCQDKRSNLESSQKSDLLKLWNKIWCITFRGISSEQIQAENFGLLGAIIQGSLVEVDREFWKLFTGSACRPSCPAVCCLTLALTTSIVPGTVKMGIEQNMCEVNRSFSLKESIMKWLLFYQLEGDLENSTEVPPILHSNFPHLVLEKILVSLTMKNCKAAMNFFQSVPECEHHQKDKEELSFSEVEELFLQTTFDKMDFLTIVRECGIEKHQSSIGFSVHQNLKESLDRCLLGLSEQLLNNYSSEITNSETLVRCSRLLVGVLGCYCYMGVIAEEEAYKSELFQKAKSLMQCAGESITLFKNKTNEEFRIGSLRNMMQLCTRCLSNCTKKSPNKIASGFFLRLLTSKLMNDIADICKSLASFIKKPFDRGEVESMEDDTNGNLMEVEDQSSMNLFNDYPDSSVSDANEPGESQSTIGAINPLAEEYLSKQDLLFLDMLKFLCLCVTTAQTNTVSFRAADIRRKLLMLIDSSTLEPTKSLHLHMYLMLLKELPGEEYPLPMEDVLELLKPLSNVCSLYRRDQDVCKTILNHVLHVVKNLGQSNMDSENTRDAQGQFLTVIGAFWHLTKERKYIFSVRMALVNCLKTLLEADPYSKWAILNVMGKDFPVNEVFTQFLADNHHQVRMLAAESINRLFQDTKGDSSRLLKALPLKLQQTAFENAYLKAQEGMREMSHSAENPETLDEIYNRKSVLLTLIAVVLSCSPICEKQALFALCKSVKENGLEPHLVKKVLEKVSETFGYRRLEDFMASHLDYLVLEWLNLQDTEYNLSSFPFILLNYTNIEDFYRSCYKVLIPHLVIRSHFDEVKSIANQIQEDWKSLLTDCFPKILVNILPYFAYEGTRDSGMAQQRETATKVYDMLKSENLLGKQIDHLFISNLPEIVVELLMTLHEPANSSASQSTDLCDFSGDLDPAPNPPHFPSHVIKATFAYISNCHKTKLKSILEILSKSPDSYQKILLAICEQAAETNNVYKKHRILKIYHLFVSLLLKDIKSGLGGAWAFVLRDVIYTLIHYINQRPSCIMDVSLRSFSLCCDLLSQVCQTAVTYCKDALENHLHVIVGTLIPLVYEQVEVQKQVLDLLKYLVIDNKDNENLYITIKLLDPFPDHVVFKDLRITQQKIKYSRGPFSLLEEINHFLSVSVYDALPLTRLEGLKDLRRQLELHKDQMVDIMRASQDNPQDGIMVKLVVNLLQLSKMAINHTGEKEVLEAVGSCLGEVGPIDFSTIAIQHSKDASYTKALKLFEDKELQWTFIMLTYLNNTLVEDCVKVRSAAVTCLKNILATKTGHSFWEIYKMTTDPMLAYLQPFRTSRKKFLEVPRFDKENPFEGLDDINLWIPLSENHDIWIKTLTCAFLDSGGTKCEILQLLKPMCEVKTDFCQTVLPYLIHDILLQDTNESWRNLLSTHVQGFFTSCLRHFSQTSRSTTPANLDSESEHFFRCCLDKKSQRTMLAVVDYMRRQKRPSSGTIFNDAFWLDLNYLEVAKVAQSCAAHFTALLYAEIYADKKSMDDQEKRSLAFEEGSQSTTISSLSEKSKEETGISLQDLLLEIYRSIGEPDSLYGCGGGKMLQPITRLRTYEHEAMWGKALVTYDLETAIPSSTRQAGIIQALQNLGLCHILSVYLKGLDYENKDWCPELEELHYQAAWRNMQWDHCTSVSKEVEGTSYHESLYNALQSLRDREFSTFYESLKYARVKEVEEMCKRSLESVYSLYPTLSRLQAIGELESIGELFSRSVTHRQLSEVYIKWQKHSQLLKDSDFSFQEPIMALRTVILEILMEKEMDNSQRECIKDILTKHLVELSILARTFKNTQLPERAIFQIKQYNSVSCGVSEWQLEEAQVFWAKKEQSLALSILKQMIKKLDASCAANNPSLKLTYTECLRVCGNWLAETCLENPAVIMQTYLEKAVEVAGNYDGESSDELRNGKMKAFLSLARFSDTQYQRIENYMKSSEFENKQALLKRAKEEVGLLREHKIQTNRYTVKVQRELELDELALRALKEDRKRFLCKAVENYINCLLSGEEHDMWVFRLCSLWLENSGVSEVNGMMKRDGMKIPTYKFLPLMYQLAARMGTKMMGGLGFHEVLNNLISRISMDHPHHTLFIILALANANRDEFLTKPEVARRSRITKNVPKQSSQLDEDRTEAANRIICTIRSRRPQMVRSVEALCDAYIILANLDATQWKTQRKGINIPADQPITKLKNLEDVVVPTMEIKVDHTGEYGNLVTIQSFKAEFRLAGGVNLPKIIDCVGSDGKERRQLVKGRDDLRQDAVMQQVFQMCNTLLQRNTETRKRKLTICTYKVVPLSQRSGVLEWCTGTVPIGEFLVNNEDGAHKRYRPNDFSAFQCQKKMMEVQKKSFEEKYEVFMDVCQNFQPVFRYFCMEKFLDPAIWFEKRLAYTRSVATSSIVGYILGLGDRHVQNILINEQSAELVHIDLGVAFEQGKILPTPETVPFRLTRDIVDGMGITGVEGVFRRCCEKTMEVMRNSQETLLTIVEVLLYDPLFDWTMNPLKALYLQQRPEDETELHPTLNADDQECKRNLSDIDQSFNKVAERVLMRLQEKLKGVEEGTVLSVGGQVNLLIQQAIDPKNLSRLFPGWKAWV

[4] = target: Discoidin domain-containing receptor 2 (Homo sapiens) (UniProt Q16832); test: Inhibition of recombinant human DDR2 (467 to end residues) at 1 uM using KKSRGDYMTMQIG as substrate incubated for 40 mins in presence of [gamma-33P]-ATP by scintillation counting method relative to control
Procedure, shortened: (§1)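 Kinase panel profiling at 1 μM performed by Eurofins KinaseProfiler; percent inhibition reported as mean of two independent experiments.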

[5] = Toxicity in BALB/c mouse assessed as effect on blood parameter by measuring monocytes content at 40 mg/kg, po administered once two days for 4 times by hematology analyzer; conditions: in vivo
SiHa [6] = test: Induction of cell cycle arrest in human SiHa cells assessed as accumulation in G2/M phase at 40 to 80 nM incubated for 36 hrs by propidium iodide staining based flow cytometry; format: functional
Procedure, shortened: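 Cells were treated with graded concentrations for 36 h, then fixed overnight in 70% ice-cold ethanol at 4°C and resuspended in PBS. Staining used 50 µg/ml PI plus 5 µg/ml RNase at 37°C for 30 min. DNA content was analysed by FACS to give G0/G1, S and G2/M fractions.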

[7] = target: Ribosomal protein S6 kinase alpha-5 (Homo sapiens) (UniProt O75582); test: Inhibition of recombinant human MSK1 (2 to end residues) at 1 uM using GRPRTSSFAEGKK as substrate incubated for 40 mins in presence of [gamma-33P]-ATP by scintillation counting method relative to control
Sequence of Ribosomal protein S6 kinase alpha-5 (Homo sapiens) (O75582 whole entry, looked up, the tested form may be a part, canonical isoform): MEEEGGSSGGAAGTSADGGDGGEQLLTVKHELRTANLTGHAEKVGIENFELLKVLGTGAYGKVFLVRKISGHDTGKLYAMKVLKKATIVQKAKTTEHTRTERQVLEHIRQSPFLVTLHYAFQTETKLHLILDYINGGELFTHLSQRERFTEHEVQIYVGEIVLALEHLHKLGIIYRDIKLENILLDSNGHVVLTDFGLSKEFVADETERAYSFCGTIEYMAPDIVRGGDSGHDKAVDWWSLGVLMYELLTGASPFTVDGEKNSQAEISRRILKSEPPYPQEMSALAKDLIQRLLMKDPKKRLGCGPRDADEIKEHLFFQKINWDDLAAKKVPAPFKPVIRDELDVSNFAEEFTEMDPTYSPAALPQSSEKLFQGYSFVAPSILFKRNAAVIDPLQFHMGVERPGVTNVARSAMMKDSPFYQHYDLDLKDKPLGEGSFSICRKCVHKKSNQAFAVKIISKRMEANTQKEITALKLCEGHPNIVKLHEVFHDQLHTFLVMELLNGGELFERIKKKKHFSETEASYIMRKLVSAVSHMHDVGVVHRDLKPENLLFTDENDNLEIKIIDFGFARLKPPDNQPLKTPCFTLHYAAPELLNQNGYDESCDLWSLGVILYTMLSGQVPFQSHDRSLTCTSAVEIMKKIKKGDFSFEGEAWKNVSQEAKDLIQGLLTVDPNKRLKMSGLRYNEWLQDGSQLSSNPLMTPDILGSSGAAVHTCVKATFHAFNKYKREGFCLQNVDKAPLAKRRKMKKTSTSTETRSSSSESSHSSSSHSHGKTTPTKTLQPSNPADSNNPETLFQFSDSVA

[8] = target: Casein kinase I isoform gamma-1 (Homo sapiens) (UniProt Q9HCP0); test: Inhibition of recombinant human CK1gamma1 (25 to 355 residues) at 1 uM using KRRRALS(p)VAS as substrate incubated for 40 mins in presence of [gamma-33P]-ATP by scintillation counting method relative to control; procedure, shortened: as §1
[9] = Cmax in Sprague-Dawley rat at 10 mg/kg, iv by HPLC-MS analysis; format: ADME, organism-based; set-up: dose 10 mg/kg, route intravenous; conditions: in vivo
Procedure, shortened: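 Rats fitted with jugular vein catheters for serial blood sampling. Compound dissolved in saline with 5% (v/v) DMSO and given as a single 10 mg/kg dose iv or po after an overnight fast, n = 5 per group. Plasma isolated at once and measured by HPLC with tandem MS detection. Parameters derived by noncompartmental fitting.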

[10] = target: Rhodopsin kinase GRK1 (Homo sapiens) (UniProt Q15835); test: Inhibition of recombinant human full length GRK1 at 1 uM using KKKKERLLDDRHDSGLDSMKDEE as substrate incubated for 40 mins in presence of [gamma-33P]-ATP by scintillation counting method relative to control
[11] = target: Protein-tyrosine kinase 2-beta (Homo sapiens) (UniProt Q14289); test: Inhibition of recombinant human full length PYK2 at 1 uM using poly(Glu, Tyr) 4:1 as substrate incubated for 40 mins in presence of [gamma-33P]-ATP by scintillation counting method relative to control
[12] = target: Bone morphogenetic protein receptor type-2 (Homo sapiens) (UniProt Q13873); test: Inhibition of recombinant human BMPR2 (172 to 734 residues) at 1 uM using myelin ba as substrate incubated for 120 mins in presence of [gamma-33P]-ATP by scintillation counting method relative to control; procedure, shortened: as §1
[13] = tested on: Epidermal growth factor receptor (Homo sapiens), P00533 [T790M]; test: Inhibition of recombinant human EGFR T790M mutant (696 to end residues) at 1 uM using poly(Glu, Tyr) 4:1 as substrate incubated for 40 mins in presence of [gamma-33P]-ATP by scintillation counting method relative to control
[14] = tested on: Serine/threonine-protein kinase B-raf (Homo sapiens), P15056 [V600E]; test: Inhibition of recombinant human BRAF V599E mutant (416 to end residues) at 1 uM using myelin as substrate incubated for 40 mins in presence of [gamma-33P]-ATP by scintillation counting method relative to control; procedure, shortened: as §1
Sequence of Serine/threonine-protein kinase B-raf (Homo sapiens), P15056 [V600E] (P15056 whole entry V600E): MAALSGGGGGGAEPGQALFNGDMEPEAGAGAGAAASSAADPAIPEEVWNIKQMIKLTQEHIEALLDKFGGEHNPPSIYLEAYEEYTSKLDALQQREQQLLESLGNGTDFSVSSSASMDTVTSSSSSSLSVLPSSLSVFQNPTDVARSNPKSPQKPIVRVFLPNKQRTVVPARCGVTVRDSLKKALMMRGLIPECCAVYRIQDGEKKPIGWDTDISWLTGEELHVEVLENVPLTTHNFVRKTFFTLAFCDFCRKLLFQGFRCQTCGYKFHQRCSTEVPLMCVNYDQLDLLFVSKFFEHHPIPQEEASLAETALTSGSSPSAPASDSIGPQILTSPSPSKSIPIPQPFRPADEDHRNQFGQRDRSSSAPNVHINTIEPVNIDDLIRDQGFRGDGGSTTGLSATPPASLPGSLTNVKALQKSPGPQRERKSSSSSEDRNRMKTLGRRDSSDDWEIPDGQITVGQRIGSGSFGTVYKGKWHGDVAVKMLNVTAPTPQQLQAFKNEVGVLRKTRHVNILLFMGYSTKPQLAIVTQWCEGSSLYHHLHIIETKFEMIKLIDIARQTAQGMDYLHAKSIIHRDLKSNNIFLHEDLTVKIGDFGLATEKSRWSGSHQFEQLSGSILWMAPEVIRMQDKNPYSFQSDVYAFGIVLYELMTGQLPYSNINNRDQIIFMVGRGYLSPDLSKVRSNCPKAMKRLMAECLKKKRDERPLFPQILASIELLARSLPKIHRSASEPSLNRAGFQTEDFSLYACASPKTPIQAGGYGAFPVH

[15] = target: Tyrosine-protein kinase ZAP-70 (Homo sapiens) (UniProt P43403); test: Inhibition of recombinant human full length ZAP70 at 1 uM using poly(Glu, Tyr) 4:1 as substrate incubated for 40 mins in presence of [gamma-33P]-ATP by scintillation counting method relative to control
[16] = Toxicity in BALB/c mouse assessed as effect on blood parameter by measuring MCH at 40 mg/kg, po administered once two days for 4 times by hematology analyzer; conditions: in vivo
[17] = target: Vascular endothelial growth factor receptor 2 (Homo sapiens, UniProt P35968); test: Inhibition of VEGFR2 in HUVEC cells assessed as reduction in VEGFR2 phosphorylation at 20 to 40 nM incubated for 48 hrs by Western blot analysis; format: cell-based
Procedure, shortened: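 HUVECs were maintained in 1640 medium with 10% FBS. They were treated with graded concentrations for 48 h, PBS-washed and lysed in RIPA buffer. Immunoblots were probed for total and phospho VEGFR2, STAT3, Akt, Erk1 and Src, each at 1:1000. β-actin served as loading control.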

[18] = target: cGMP-dependent protein kinase 1 (Homo sapiens) (UniProt Q13976); test: Inhibition of recombinant human full length PKG1alpha at 1 uM using RRRLSFAEPG as substrate incubated for 40 mins in presence of [gamma-33P]-ATP by scintillation counting method relative to control
MDA-MB-231 = test: Induction of apoptosis in human MDA-MB-231 cells assessed as decrease in Bcl2 expression at 40 nM incubated for 48 hrs by Western blot analysis; format: functional, cell-based
Procedure, shortened: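 Cells were treated for 48 h, washed three times with PBS, and lysed in RIPA buffer. Immunoblots used anti-Rb, anti-phospho-Rb, anti-Ki67 and anti-Bcl-2 (each 1:1000), with β-actin as loading control.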

SiHa [19] = test: Antitumor activity against human SiHa cells xenografted in NOD/SCID BALB/c mouse assessed as tumor growth inhibition at 40 mg/kg, po administered for 21 days; format: functional, organism-based
HeLa = test: Inhibition of colony formation in human HeLa cells at 80 nM incubated for 5 days by crystal violet staining based light microscopy; format: functional, cell-based
Procedure, shortened: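 4 × 10^3 cells per well were cultured with graded concentrations for 5 days. Cells were then fixed with 20% methanol, stained with 0.5% crystal violet and photographed by light microscopy.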

## Cc1ccc(NC(=O)C2(C(=O)Nc3ccc(Nc4ncc(F)c(-c5cc(F)c6nc(C)n(C(C)C)c6c5)n4)cc3)CC2)cc1
[1]
  inhibition: 11%
[2]
  inhibition: 3%
[3]
  inhibition: 2%
[4]
  inhibition: 55%
[5]
  Activity: Non-Toxic
SiHa [6]
  Activity: Active
[7]
  inhibition: 62%
[8]
  inhibition: 23%
[9]
  Cmax: 7000 ng/mL
[10]
  inhibition: 8%
[11]
  inhibition: 73%
[12]
  inhibition: 78%
[13]
  inhibition: 55%
[14]
  inhibition: 45%
[15]
  inhibition: 11%
[16]
  Activity: Non-Toxic
[17]
  inhibition: Active
[18]
  inhibition: 51%

## COc1cc2nccc(Oc3ccc(NC(=O)C4(C(=O)Nc5ccc(F)cc5)CC4)cc3)c2cc1OC [CABOZANTINIB]
MDA-MB-231
  Activity: Active
SiHa [19]
  TGI: Active
HeLa
  inhibition: Active
